Laboratory results reported in ChEMBL document CHEMBL4371041, “Synthesis and evaluation of thieno[3,2-d]pyrimidine derivatives as novel FMS inhibitors” (Bioorg Med Chem Lett, 2019).
pIC50: −log10 of the molar value.

Tests used:
[1] = Clearance in CD-1 mouse at 10 mg/kg, po; assay type: ADME, organism-based; details: in vivo
MDA-MB-231 [2] = assay: Growth inhibition of human MDA-MB-231 cells at 5 uM after 24 hrs by MTS assay relative to control; assay type: functional; details: MDA-MB-231, 24 h, read-out: GI
[3] = Oral bioavailability in CD-1 mouse at 10 mg/kg; assay type: ADME, organism-based; details: in vivo
[4] = molecular target: Platelet-derived growth factor receptor alpha (Homo sapiens) (UniProt P16234); assay: Inhibition of recombinant human N-terminal His6-tagged PDGFRalpha (550 to end residues) expressed in baculovirus infected Sf21 insect cells at 1 uM using Poly (Glu4-Tyr) (4:1) as substrate in presence of [gamma-33P]-ATP or [gamma-32P]-ATP relative to control
[5] = molecular target: Aurora kinase B/Inner centromere protein (Homo sapiens) (UniProt Q96GD4+Q9NQS7); assay: Inhibition of recombinant human full length C-terminal His6-tagged Aurora B/N-terminal GST-tagged INCENP (821 to end residues) expressed in baculovirus infected Sf21 insect cells at 1 uM in presence of [gamma-33P]-ATP or [gamma-32P]-ATP relative to control
MDA-MB-231 [6] = assay: Antiinvasive activity against human MDA-MB-231 cells after 72 hrs by luciferase reporter-based matrigel-coated transwell assay; assay type: functional, cell-based
Outline: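 Invasion of luciferase-expressing MDA-MB-231 cells assessed in a system including RAW264.7 mouse macrophages, across a dose range including 1 μM; invasion read by luciferase signal relative to untreated control.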

[7] = molecular target: T1, Maternal embryonic leucine zipper kinase (Homo sapiens, UniProt Q14680); assay: Inhibition of recombinant human N-terminal GST-tagged MELK (1 to 340 residues) expressed in baculovirus infected Sf21 insect cells using KKLNRTLSFAEPG as substrate in presence of [gamma-33P]-ATP or [gamma-32P]-ATP
Outline: (§1)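 Kinase panel of twenty-eight enzymes; IC50 values determined with ATP at the respective Km of each kinase.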
Target sequence in this assay (Q14680 whole entry, the tested form may be a part): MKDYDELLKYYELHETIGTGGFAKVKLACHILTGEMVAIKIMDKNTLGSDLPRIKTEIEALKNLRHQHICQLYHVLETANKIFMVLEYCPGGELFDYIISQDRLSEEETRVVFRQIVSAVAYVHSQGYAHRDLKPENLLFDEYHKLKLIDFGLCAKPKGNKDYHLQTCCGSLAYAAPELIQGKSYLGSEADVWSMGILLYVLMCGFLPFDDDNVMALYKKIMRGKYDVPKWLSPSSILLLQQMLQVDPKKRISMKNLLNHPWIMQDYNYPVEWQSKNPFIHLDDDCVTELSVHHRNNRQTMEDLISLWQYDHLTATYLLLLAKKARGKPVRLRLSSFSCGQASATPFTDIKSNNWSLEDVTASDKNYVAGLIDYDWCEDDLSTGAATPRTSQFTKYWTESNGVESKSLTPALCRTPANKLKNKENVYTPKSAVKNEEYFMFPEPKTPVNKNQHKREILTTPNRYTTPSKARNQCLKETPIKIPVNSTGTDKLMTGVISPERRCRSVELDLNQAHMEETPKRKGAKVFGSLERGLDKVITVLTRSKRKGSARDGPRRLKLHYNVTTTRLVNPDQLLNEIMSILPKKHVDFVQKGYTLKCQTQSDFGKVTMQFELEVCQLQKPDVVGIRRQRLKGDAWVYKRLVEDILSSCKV

Cytochrome P450 2D6 = Cytochrome P450 2D6 (Homo sapiens, UniProt P10635); assay: Inhibition of CYP2D6 in human liver microsomes by LC-MS/MS analysis; assay type: ADME
Sequence of Cytochrome P450 2D6 (P10635 whole entry): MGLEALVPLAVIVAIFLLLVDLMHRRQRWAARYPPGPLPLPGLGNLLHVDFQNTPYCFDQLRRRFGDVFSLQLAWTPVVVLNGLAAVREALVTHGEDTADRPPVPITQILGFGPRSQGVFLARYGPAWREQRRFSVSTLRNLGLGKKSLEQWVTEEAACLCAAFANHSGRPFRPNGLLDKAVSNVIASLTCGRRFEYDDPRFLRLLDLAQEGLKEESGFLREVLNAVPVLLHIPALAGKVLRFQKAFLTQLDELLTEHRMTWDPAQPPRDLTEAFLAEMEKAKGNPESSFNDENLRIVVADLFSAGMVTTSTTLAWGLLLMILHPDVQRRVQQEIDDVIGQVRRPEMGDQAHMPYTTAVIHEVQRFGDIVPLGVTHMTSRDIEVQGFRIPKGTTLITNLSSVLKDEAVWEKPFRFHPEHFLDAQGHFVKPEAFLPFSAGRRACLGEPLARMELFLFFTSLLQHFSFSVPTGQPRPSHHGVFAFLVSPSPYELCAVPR
Outline: (§2)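 Reversible CYP inhibition measured in human liver microsomes; metabolite formation quantified by LC/MS/MS.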

[8] = molecular target: Ephrin type-B receptor 4 (Homo sapiens) (UniProt P54760); assay: Inhibition of recombinant human N-terminal His6-tagged EphB4 (561 to end residues) expressed in baculovirus infected Sf21 insect cells using poly (Glu, Tyr) (4:1) as substrate in presence of [gamma-33P]-ATP or [gamma-32P]-ATP relative to control; details: concentration not given here
[9] = molecular target: Discoidin domain-containing receptor 2 (Homo sapiens) (UniProt Q16832); assay: Inhibition of recombinant human N-terminal His6-tagged DDR2 (467 to end residues) expressed in baculovirus infected Sf21 insect cells at 1 uM using Axltide as substrate in presence of [gamma-33P]-ATP or [gamma-32P]-ATP relative to control
Sequence of Discoidin domain-containing receptor 2 (Homo sapiens) (Q16832 whole entry, the tested form may be a part): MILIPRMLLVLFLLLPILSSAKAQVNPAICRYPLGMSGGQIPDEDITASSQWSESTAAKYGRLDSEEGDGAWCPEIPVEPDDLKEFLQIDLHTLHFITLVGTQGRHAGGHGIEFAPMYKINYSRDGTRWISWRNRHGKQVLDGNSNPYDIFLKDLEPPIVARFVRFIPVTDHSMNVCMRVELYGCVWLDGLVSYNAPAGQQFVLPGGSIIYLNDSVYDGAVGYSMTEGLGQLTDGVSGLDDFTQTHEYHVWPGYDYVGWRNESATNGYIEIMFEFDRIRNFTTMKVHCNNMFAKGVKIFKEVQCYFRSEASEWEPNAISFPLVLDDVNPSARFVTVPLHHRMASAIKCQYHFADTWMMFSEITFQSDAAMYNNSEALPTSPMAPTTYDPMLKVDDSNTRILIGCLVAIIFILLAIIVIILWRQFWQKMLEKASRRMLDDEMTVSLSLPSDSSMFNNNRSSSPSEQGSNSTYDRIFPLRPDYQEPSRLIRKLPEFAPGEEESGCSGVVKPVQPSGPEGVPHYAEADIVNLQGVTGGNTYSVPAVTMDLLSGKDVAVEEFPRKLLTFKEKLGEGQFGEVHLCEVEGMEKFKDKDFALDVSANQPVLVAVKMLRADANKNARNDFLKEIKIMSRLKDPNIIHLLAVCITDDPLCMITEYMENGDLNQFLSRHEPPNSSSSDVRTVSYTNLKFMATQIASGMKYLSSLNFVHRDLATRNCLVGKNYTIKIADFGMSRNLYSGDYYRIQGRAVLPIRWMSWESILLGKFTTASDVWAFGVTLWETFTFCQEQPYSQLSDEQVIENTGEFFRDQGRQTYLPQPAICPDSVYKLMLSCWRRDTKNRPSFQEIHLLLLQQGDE

[10] = Cmax in CD-1 mouse at 3 mg/kg, iv; assay type: ADME, organism-based; parameters: dose 3 mg/kg, route intravenous; details: in vivo
[11] = Clearance in CD-1 mouse at 3 mg/kg, iv; assay type: ADME, organism-based; details: in vivo
NFS-60 = assay: Growth inhibition of mouse NFS60 cells after 72 hrs by CellTiter96 AQueous one solution cell proliferation assay; assay type: functional; details: NFS-60, 72 h
[12] = molecular target: Ribosomal protein S6 kinase alpha-1 (Homo sapiens) (UniProt Q15418); assay: Inhibition of RSK1 (unknown origin) at 1 uM in presence of [gamma-33P]-ATP or [gamma-32P]-ATP relative to control
Sequence of Ribosomal protein S6 kinase alpha-1 (Homo sapiens) (Q15418 whole entry): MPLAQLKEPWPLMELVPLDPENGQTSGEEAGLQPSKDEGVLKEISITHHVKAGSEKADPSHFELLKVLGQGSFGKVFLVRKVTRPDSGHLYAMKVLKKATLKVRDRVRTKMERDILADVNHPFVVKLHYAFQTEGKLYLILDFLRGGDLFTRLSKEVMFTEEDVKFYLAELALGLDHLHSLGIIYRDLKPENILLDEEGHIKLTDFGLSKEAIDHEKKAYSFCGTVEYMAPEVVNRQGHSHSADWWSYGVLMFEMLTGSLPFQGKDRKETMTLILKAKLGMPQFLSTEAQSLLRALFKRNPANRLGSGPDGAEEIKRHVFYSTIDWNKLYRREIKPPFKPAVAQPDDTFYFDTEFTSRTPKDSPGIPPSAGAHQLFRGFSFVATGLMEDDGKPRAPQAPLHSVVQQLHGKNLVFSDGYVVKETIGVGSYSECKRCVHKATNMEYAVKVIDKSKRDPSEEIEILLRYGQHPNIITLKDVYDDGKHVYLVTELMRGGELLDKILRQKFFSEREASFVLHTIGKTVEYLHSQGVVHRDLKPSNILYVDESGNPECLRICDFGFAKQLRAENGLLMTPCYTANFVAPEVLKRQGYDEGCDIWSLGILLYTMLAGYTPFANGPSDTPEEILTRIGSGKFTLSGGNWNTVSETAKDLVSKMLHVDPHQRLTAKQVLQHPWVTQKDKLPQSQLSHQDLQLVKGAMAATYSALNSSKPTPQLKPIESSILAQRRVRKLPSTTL

Cytochrome P450 1A2 = Cytochrome P450 1A2 (Homo sapiens, UniProt P05177); assay: Inhibition of CYP1A2 in human liver microsomes by LC-MS/MS analysis; assay type: ADME; outline: as §2
[13] = AUC (0 to 7 hrs) in CD-1 mouse at 10 mg/kg, po; assay type: ADME, organism-based; parameters: time < 7 hr, dose 10 mg/kg, route oral; details: in vivo
[14] = molecular target: Voltage-gated inwardly rectifying potassium channel KCNH2 (Homo sapiens, UniProt Q12809); assay: Displacement of Tracer Red from human ERG by fluorescence polarization assay
[15] = molecular target: Fibroblast growth factor receptor 1 (Homo sapiens, UniProt P11362); assay: Inhibition of recombinant human N-terminal GST-tagged FGFR1 (456 to 765 residues) expressed in baculovirus infected Sf21 insect cells using IGF-IRtide (12-527) as substrate in presence of [gamma-33P]-ATP or [gamma-32P]-ATP; outline: as §1
[16] = molecular target: Tyrosine-protein kinase JAK3 (Homo sapiens) (UniProt P52333); assay: Inhibition of recombinant human N-terminal His6-tagged JAK3 (781 to end residues) expressed in baculovirus infected Sf21 insect cells at 1 uM using JAK3tide as substrate in presence of [gamma-33P]-ATP or [gamma-32P]-ATP relative to control
[17] = molecular target: Glycogen synthase kinase-3 alpha (Homo sapiens) (UniProt P49840); assay: Inhibition of recombinant human N-terminal His6-tagged GSK3alpha (2 to end residues) expressed in baculovirus infected Sf21 insect cells at 1 uM using GSK3 substrate in presence of [gamma-33P]-ATP or [gamma-32P]-ATP relative to control
[18] = molecular target: NUAK family SNF1-like kinase 1 (Homo sapiens) (UniProt O60285); assay: Inhibition of recombinant human N-terminal His6-tagged ARK5 (2 to end residues) expressed in baculovirus infected Sf21 insect cells at 1 uM using CHKtide as substrate in presence of [gamma-33P]-ATP or [gamma-32P]-ATP relative to control
[19] = molecular target: Macrophage colony-stimulating factor 1 receptor (Homo sapiens, UniProt P07333); assay: […] at recombinant human N-terminal His6-tagged FMS (538 to end residues) expressed in baculovirus infected Sf21 insect cells using IGF-R1tide as substrate in presence of [gamma-33P]-ATP or [gamma-32P]-ATP
Sequence of Macrophage colony-stimulating factor 1 receptor (P07333 whole entry): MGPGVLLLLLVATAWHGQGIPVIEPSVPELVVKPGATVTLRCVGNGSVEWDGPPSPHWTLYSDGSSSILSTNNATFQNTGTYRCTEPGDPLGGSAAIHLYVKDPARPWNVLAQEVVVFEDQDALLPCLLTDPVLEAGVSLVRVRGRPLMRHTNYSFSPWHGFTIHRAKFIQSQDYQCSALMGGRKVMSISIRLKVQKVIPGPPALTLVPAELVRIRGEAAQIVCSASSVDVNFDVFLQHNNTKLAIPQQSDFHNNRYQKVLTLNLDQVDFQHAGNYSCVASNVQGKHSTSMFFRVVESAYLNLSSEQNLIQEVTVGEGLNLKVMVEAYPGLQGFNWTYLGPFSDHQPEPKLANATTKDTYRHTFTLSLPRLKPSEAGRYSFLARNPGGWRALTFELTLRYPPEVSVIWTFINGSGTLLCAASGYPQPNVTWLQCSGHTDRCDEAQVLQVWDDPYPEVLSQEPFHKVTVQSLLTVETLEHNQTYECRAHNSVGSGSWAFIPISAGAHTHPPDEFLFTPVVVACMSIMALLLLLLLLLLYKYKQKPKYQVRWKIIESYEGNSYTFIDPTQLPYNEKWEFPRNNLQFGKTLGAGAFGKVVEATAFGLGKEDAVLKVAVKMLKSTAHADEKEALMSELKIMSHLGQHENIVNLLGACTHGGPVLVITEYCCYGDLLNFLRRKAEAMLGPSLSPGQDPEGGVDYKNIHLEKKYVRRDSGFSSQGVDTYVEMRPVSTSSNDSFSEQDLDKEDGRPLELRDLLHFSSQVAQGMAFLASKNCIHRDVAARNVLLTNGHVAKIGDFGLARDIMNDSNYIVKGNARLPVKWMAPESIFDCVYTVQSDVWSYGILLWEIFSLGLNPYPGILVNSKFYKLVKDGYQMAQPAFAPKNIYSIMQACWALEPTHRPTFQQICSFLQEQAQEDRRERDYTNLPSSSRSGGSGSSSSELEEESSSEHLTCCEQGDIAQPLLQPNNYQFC

[20] = Stability in human hepatocytes assessed as parent compound remaining measured after 60 mins; assay type: ADME, cell-based, Hepatocyte; details: read-out: Stability
[21] = molecular target: T1, Maternal embryonic leucine zipper kinase; assay: Inhibition of recombinant human N-terminal GST-tagged MELK (1 to 340 residues) expressed in baculovirus infected Sf21 insect cells at 1 uM using KKLNRTLSFAEPG as substrate in presence of [gamma-33P]-ATP or [gamma-32P]-ATP relative to control
Target sequence in this assay (Q14680 whole entry, looked up, the tested form may be a part): as the sequence (Q14680 whole entry, the tested form may be a part) above

Angiopoietin-1 receptor [22] = molecular target: T2, Angiopoietin-1 receptor (Homo sapiens, UniProt Q02763); assay: Inhibition of recombinant human N-terminal His6-tagged Tie2 (771 to end residues) expressed in baculovirus infected Sf21 insect cells using Poly (Glu4-Tyr) (4:1) as substrate in presence of [gamma-33P]-ATP or [gamma-32P]-ATP
T2 sequence (Q02763 whole entry): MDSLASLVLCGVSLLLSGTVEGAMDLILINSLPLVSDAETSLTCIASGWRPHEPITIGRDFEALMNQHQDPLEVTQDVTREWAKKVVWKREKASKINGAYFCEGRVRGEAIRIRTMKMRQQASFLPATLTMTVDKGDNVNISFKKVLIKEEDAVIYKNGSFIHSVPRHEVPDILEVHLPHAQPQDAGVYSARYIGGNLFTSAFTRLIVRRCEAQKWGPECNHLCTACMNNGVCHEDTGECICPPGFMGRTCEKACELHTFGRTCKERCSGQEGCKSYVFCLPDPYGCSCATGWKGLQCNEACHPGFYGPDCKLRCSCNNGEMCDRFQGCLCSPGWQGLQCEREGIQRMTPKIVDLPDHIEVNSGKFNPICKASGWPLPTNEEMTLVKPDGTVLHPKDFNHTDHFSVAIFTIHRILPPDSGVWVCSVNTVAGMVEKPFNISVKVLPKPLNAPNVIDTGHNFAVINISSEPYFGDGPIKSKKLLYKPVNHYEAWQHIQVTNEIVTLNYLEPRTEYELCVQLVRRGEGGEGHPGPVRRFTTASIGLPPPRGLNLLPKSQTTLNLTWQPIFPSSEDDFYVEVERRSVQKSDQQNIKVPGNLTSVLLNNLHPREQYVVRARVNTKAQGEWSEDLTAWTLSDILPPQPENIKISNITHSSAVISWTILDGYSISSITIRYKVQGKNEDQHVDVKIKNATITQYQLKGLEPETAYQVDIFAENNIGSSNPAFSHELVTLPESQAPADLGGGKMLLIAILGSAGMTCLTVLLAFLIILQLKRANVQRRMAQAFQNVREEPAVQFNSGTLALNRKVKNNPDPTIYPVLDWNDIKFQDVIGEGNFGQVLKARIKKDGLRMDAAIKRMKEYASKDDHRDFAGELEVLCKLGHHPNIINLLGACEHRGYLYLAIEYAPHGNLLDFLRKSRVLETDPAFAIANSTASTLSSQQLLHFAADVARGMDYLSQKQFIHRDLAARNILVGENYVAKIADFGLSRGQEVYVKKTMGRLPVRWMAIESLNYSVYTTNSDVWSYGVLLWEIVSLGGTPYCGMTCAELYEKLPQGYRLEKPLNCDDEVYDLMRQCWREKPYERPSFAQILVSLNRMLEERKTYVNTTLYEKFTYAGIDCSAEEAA

Angiopoietin-1 receptor [23] = molecular target: T2, Angiopoietin-1 receptor; assay: Inhibition of recombinant human N-terminal His6-tagged Tie2 (771 to end residues) expressed in baculovirus infected Sf21 insect cells at 1 uM using Poly (Glu4-Tyr) (4:1) as substrate in presence of [gamma-33P]-ATP or [gamma-32P]-ATP relative to control

Structure (SMILES): Cc1cccc(Cn2nc(C)c3c(NC(=O)c4csc5c(N)ncnc45)cccc32)n1
- CL/F [1]: 33.3 mL/min/kg
- inhibition of growth at 5 µM (MDA-MB-231 [2]): 20%
- bioavailability [3]: 36%
- inhibition [4]: 2%
- inhibition [5]: -3%
- Activity (MDA-MB-231 [6]): Dose-dependent effect
- pIC50 [7]: 6.59
- pIC50 (Cytochrome P450 2D6): < 4.70
- inhibition [8]: 2%
- inhibition [9]: > 60%
- Cmax [10]: 2550 ng/mL
- clearance [11]: 15 mL/min/kg
- GI50 (NFS-60): 0.08 µM
- inhibition [12]: 14%
- pIC50 (Cytochrome P450 1A2): < 4.70
- AUC(0-t) at 7 h [13]: 4040 ng·h/mL
- pIC50 [14]: < 4.30
- pIC50 [15]: 6.84
- inhibition [16]: 6%
- inhibition [17]: -10%
- inhibition [18]: 20%
- pIC50 [19]: 8.70
- remaining at 1 h [20]: 87%
- inhibition [21]: > 60%
- pIC50 (Angiopoietin-1 receptor [22]): 6.68
- inhibition (Angiopoietin-1 receptor [23]): > 60%
